Screening data deposited in PubChem BioAssay by The Scripps Research Institute Molecular Screening Center.
Only some compounds are listed: those with a hit (about 3.7% of all), similar ones and a draw of the others.
HCV NS3 hel inh – blocks Hepatitis C virus NS3 helicase unwinding. NS3 helicase DNA unwinding, Cy5 molecular beacon fluorescence. hit rate 0.56% among 290,000. inhibition, % at 10.9 µM;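 active = inhibition above the mean of all tested compounds plus 3 SD, set per campaign, cut at about 35% in these data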;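 also: 0% = DMSO wells and 100% = thioflavine S control wells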
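Test system: hepatitis C virus NS3 helicase domain fragment enzyme. Also added: annealed dual-labelled DNA beacon duplex, ATP-started. Timing: 60 min unwinding reaction at 25 °C after ATP addition. Technique: Cy5 fluorescence. Measure: % inhibition of unwinding.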
HCV core dimer – HCV core protein dimerization inhibition. AID 1899. inhibition, % at 5 µM. hit rate 0.33% among 300,000. TR-FRET GST/Flag-core106 dimerization, 1536-well;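 active = inhibition above the mean of all tested compounds plus 3 SD, set per screening campaign, cut at about 45% in these data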
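Material: Tagged HCV core106 pair (GST and Flag) | Amount: GST-core106 13.5 nM, Flag-core106 17 nM | Medium: KF-containing HEPES buffer, pH 7.45, DTT, CHAPS, BSA | Reagent: Eu donor and XL665 acceptor anti-tag antibodies | Schedule: 4 h at 22.5 °C | Technique: Time-resolved FRET, ex 340 nm, em 617 and 671 nm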
TAAR1 antag – antagonists of human TAAR1; hit rate 1.5% among 360,000; CHO RD-HGA16 TAAR1, Fluo-8 calcium fluorescence, antagonist; inhibition, % at 3 µM;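 active = inhibition above a per-plate cutoff, the mean inhibition of test compounds on that plate plus 3 SD, cut at about 49% in these data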;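 also: 0% = DMSO plus EC80 beta-PEA response and 100% = DMSO alone without agonist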
Target sequence (Q96RJ0 whole entry, looked up): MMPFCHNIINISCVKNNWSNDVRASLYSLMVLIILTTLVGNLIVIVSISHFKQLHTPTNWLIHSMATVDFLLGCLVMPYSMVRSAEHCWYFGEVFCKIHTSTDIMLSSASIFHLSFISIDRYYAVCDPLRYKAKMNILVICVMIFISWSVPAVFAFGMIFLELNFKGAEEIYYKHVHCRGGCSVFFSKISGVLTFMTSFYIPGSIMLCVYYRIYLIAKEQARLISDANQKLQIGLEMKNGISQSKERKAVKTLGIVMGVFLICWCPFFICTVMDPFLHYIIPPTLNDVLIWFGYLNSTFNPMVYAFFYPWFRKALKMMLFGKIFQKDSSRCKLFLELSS
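Assay system: RD-HGA16 CHO cells with stable hTAAR1 and Gα16 / Reagent: EC80 β-phenethylamine stimulus / Doses: 3 µM, single point / Timing: dye loading 75 min at 37 °C, then 30 min room temperature / Measured by: Fluo-8 intracellular calcium dye fluorescence, real-time kinetic reads / Controls: vehicle wells and EC80 agonist wells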
rCAG RNA binder – r(CAG) repeat RNA binding. TO-PRO-1 dye displacement fluorescence. inhibition, % at 3 µM. hit rate 1.3% among 370,000;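 active = inhibition above the plate cutoff, the mean of all test compounds on that plate plus 3 SD, cut at about 35% in these data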;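 also: 0% = DMSO alone and 100% = 100 µM mitoxantrone as full dye displacement; higher means more dye released from RNA so lower well fluorescence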
TAAR1 ag – human TAAR1 agonism; activation, % at 3 µM; AID 624467; hit rate 0.99% among 360,000; Q96RJ0; CHO RD-HGA16 TAAR1, Fluo-8 calcium fluorescence; vehicle wells 0%, saturating PEA agonist 100%;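 active = activation above the mean activation of all test compounds in the run plus 3 SD, cut at about 38% in these data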
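Test system: RD-HGA16 (CHO) cells co-expressing Gα16 and hTAAR1 / Benchmarks: DMSO vehicle as 0%, PEA at EC100 as 100% / Repeats: no replicates (n 1) / Measure: % activation from peak over basal fluorescence ratio, DMSO-to-PEA scaled / Timing: 17-24 h plating, Fluo-8 75 min 37 °C, 30 min RT / Technique: kinetic Fluo-8 calcium fluorescence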
TAAR1 nonsel count – nonselective antagonist in TAAR1 antagonist counter-screen | shares compounds with TAAR1 antag | counterscreen cell line, calcium fluorescence, antagonist mode | inhibition, % at 3 µM | hit rate 77% among 2,400; in the data active = inhibition above about 22%;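 also: CHO-Ga16 host cells stimulated with ATP at an EC80 level; 0% = agonist EC80 plus vehicle and 100% = vehicle without agonist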
TAAR1 ant conf – confirmation of human TAAR1 antagonists; shares compounds with TAAR1 antag; TAAR1-expressing cells, fluorescence antagonist read-out; inhibition, % at 3 µM; hit rate 40% among 2,400; AID 651785; in the data active = inhibition above about 49%;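 also: CHO-Ga16 host cells challenged with agonist PEA near its EC80; 0% = agonist at EC80 plus vehicle and 100% = vehicle with no agonist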
Ga16 ag counter – nonselective Ga16 agonist in TAAR1 antagonist counter-screen | shares compounds with TAAR1 antag | activation, % at 3 µM | hit rate 18% among 2,400 | Ga16-expressing cells, calcium fluorescence, agonist counterscreen; in the data active = activation above about 12%;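 also: 0% = vehicle wells and 100% = saturating stimulus response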
TAAR1 ag count – counter-screen for human TAAR1 antagonists: TAAR1 agonists. shares compounds with TAAR1 antag. hTAAR1 cell line, fluorescence activation, agonist mode. activation, % at 3 µM. hit rate 2% among 2,400. AID 651955; in the data active = activation above about 37%;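 also: CHO cells stably expressing TAAR1 with calcium dye readout; 0% = DMSO vehicle and 100% = full agonist response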
Starred values were filed as active, the others as inactive; x = not tested or not shown.

SMILES	HCV NS3 hel inh	HCV core dimer	TAAR1 antag	rCAG RNA binder	TAAR1 ag	TAAR1 nonsel count	TAAR1 ant conf	Ga16 ag counter	TAAR1 ag count
CC(/C=C1\SC(=Nc2cccnc2)NC1=O)=C\c1ccccc1	0	10	62*	21	5	29*	56*	7	7
O=C(OCC(=O)N(CCc1ccccc1)Cc1ccccc1)c1cccc(O)c1	-13	5	19	-1	-2	x	x	x	x
O=C(NC(Cc1c[nH]c2ccccc12)C(=O)O)c1ccc2c(c1)OCO2 (configuration not stated)	-5	2	5	2	1	x	x	x	x
CCOc1ccc(/C=C(\C#N)C(=O)c2c(C)[nH]c3ccccc23)cc1OC	-17	-2	58*	5	2	15	38	5	6
C#CCNC(=O)C[C@H]1C[C@@]2(C(=O)OC)C(=C[C@H](C3CCCC3)O[C@@H]2C)N(Cc2cccc3ccccc23)C1=O	x	x	x	5	x	x	x	x	x
O=C(c1ccncc1)c1ccc(N2CCN(C3CC(=O)N(Cc4cccs4)C3=O)CC2)cc1 (configuration not stated)	-6	3	58*	-1	16	36*	50*	14*	11
CCCCCCSc1ccc(-c2nc3ccc(Cl)cn3c2NCCCC)cc1OC	x	x	15	2	1	x	x	x	x
COC[C@@H]1CCCN1c1cccc2c1S(=O)(=O)N1CC[C@@H](C1)O2	x	x	x	6	x	x	x	x	x
CCCN(CC1CC1)c1c2c(nc3ncnn13)CCCC2	x	x	x	0	x	x	x	x	x
c1ccc(-c2sc3ccccc3c2-c2ccc(OCCN3CCCC3)cc2)cc1	x	x	21	-2	11	x	x	x	x
Cc1ccccc1OCc1nnc(SCC(=O)Nc2ccc3nc(SCC(=O)NC(C)(C)C)sc3c2)n1C	-6	20	61*	4	22	43*	62*	10	6
O=C(CCc1nc(-c2ccccc2F)no1)NCCc1cccc(F)c1	x	x	x	1	x	x	x	x	x
O=C(/C=C/c1ccccc1)Nc1ccc(N2CCCCC2)cc1	-6	-8	69*	2	23	30*	65*	28*	61*
O=C(Nc1cccc(-c2nc3ccccc3o2)c1)c1ccc(N2C(=O)C3C4C=CC(C4)C3C2=O)cc1 (configuration not stated)	0	22	63*	12	21	39*	58*	11	9
CCCOC1CCCN(C(=O)CCCn2nnnc2CN2CCOCC2)C1 (configuration not stated)	24	-20	-9	-5	4	x	x	x	x
CCOc1ccc2oc(C(=O)N3CCN(c4ccccc4OCC)CC3)c(C)c2c1	x	7	60*	-1	3	20	43	2	11
C[C@@H]1CN(c2ccc(N3CCNC[C@H]3C)cc2C#N)CCN1Cc1ccccc1	x	x	-12	5	14	x	x	x	x
COC(=O)[C@H]1C[C@@H]1[C@H](NC(=O)[C@H]1C[C@@H]1[C@H](NC(=O)OCc1ccccc1)c1ccccc1)c1ccccc1	-10	6	59*	4	11	30*	34	5	1
Cc1cc(O)cc(=O)n1-c1cc(C(F)(F)F)cc(C(F)(F)F)c1	x	x	1	0	3	x	x	x	x
COC1=C[C@H](C(=O)NCc2ccccn2)[C@@]2(C)Cc3ccccc3[C@H]2CC1=O	x	x	x	6	x	x	x	x	x
COc1ccc(C(=S)Nc2ccc(C)cc2)cc1	-3	-3	10	2	0	x	x	x	x
CC(=O)c1c(C)[nH]c(C(=O)Nc2cccc(S(=O)(=O)N(C)c3ccccc3)c2)c1C	-11	3	61*	12	17	44*	66*	14*	13
Cc1ccc(NC(=O)c2ccccc2OCC(=O)Nc2ccccc2F)cc1S(=O)(=O)N(C)C	x	x	68*	14	26	34*	52*	10	6
COc1ccc(-c2ccc(CN3C(CC(C)C)C(=O)N(Cc4cn(CCC5OCCCO5)nn4)CCS3(=O)=O)cc2)cc1OC (configuration not stated)	x	x	57*	6	7	24*	33	7	6
C/C=C\C=C/C(=O)Nc1cccc(C2=NOC3(C2)C[C@@H](C(N)=O)N(C(=O)c2ccccc2)C3)c1 (some centres not stated)	x	21	x	x	x	x	x	x	x
SMILES	HCV NS3 hel inh	HCV core dimer	TAAR1 antag	rCAG RNA binder	TAAR1 ag	TAAR1 nonsel count	TAAR1 ant conf	Ga16 ag counter	TAAR1 ag count
Cc1nc(OCC(C)C)c2sc3nc4c(cc3c2n1)COC(C)(C)C4	0	-1	8	-6	1	x	x	x	x
COCCOC(=O)c1c(C)oc2ccc(OC(=O)c3c(OC)cccc3OC)cc12	-10	3	51*	-6	10	32*	43	6	5
Cc1[nH]c2ccccc2c1C(=O)COC(=O)Cn1c(C(F)(F)F)nc2ccccc21	-6	-3	64*	5	15	37*	54*	13*	24
O=C(NCc1ccccc1)C1=C[C@@H](c2coc3ccccc3c2=O)C[C@@H](OCc2ccc(CO)cc2)O1	3	1	52*	5	14	18	21	2	-2
COc1cccc(-c2ccc(NC(=O)C3CCCN(Cc4ccccn4)C3)cc2)c1 (configuration not stated)	x	x	8	4	4	x	x	x	x
OCc1ccccc1Cn1ccnc1	x	x	-19	2	1	x	x	x	x
CCCCc1c(-c2ccc(F)cc2)ncn1CCc1ccccc1OC	x	x	54*	2	26	23*	38	3	43*
Cc1ccc(CN2CCCCC(NC(=O)Nc3ccccc3-c3ccccc3)C2=O)cc1 (configuration not stated)	x	x	x	2	x	x	x	x	x
Cc1cc(C(=O)CSc2ccc(F)cc2)cc(C)c1OC(=S)N(C)C	-3	1	78*	1	4	34*	60*	11	8
COc1ccccc1-c1cc(NC(C)=O)c2ncc(-c3cccc(C(F)(F)F)c3)n2c1	x	x	59*	5	1	32*	51*	6	20
Cc1cc(NCCc2c[nH]c3ccccc23)ccc1Nc1cccnc1	x	x	-7	9	5	x	x	x	x
Clc1ccc(CN2CCN(N=Cc3cccc(OCc4ccccc4)c3)CC2)cc1	x	x	x	0	x	x	x	x	x
